B1: tRNA (parent)
chain: GUUCCGUUGGCGUAAUGGUAACGCGUCUCCCUCCUAAGGAGAAGACUGCGGGUUCGAGUCCCGUACGGAACG

Fewer inactive variants are shown than the library holds.

Variants of B1 are the subject of this data set. The experiment in a line: yeast fitness relative to wild type (ratio to wild type); higher = fitter; tRNA-Arg(CCU), competitive growth, 37 C, YPD. Put shortly: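 Genotype frequency changes were the basis for Darwinian fitness relative to wild type. The frequencies came from 100-nucleotide paired-end sequencing of gene amplicons from the start population and each end population of pooled yeast strains with tRNA-Arg(CCU) gene variants at the native locus. Competition ran in YPD at 37°C for 24 hours in six replicates, genotypes needed ≥ 100 starting reads, and estimates < 0.5 were set to 0.5.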
With A43G C60A C66G, the yeast fitness was ≤ 0.5.

In the case of A43G G56A, the yeast fitness is 0.86.

Turning to A43G G44A G56C C62U, the yeast fitness is ≤ 0.5.

With G41C G58A C61A, the yeast fitness is ≤ 0.5.

Consider A42G G51U A70C, for which the yeast fitness was ≤ 0.5.

G41C C49A A69U: the yeast fitness came to 0.544.

As for A43G A65C, the yeast fitness came to 0.79.

Consider A42C C55G A57C C62U, for which the yeast fitness is ≤ 0.5.

On to A42G C60G C61G, for which the yeast fitness is ≤ 0.5.

Regarding A42C G58A C62A, the yeast fitness was ≤ 0.5.

On to A42C G48C C55U, for which the yeast fitness came out at 0.557.

Take A42G U59C C61U: the yeast fitness is 0.502.

Turning to A43C A65U, the yeast fitness was found to be 0.753.

Consider A43C A65G, for which the yeast fitness worked out at 0.95.

For the variant A42C G63C A69C, the yeast fitness was ≤ 0.5.

As for A43G G48C C55G, the yeast fitness was 0.597.

As for G41A U59G A69C, the yeast fitness was ≤ 0.5.

Regarding A42C U47C A69U, the yeast fitness was 0.821.

On to A43U A45G C55G, for which the yeast fitness is ≤ 0.5.

With A43G U47A U53A, the yeast fitness is ≤ 0.5.

Consider A42U G44C A65C, for which the yeast fitness is ≤ 0.5.

As for A42U A45G, the yeast fitness amounted to 0.918.

Regarding A42U A45U, the yeast fitness was determined as 1.09.

For the variant A43U A70U, the yeast fitness is 1.06.

On to A43U A65G C66U, for which the yeast fitness was determined as 0.794.

For A43G U64G, the yeast fitness is 0.64.

Take A43U C46A A69C: the yeast fitness amounted to 0.734.

As for A43C A45U C49G C61U, the yeast fitness was ≤ 0.5.

For A42U G51A C60G G63A, the yeast fitness was ≤ 0.5.

For G41C G48A C55A, the yeast fitness came to 0.569.

On to A43C C55U C66G, for which the yeast fitness is ≤ 0.5.

Turning to A43C G52C C55U A69C, the yeast fitness was ≤ 0.5.

As for G41C C49A, the yeast fitness came to 0.572.

On to A43G C55U, for which the yeast fitness is 0.711.

Turning to A43G C55A, the yeast fitness turned out to be 0.599.

In the case of G41C G44C C55A, the yeast fitness is 0.563.

For the variant A43C A70C, the yeast fitness is 0.897.

As for A43G G51C, the yeast fitness stood at 0.56.

In the case of A43C U59C, the yeast fitness stood at 0.828.

As to A42G G44C, the yeast fitness came out at 0.906.

Turning to A43C C62U, the yeast fitness stood at 0.93.

As for G41C C60G, the yeast fitness turned out to be 0.695.

Consider G41A G67C, for which the yeast fitness was 0.775.

On to A43C A57U, for which the yeast fitness came out at 0.678.

Take A42G A57U: the yeast fitness came out at 0.714.

On to A42G A57G, for which the yeast fitness was 0.768.

On to A42U A43U A57G, for which the yeast fitness is 0.534.

Take A43C G52A A70U: the yeast fitness was ≤ 0.5.

In the case of G41A G48C C49U G68A, the yeast fitness was ≤ 0.5.

In the case of A43G G63A, the yeast fitness came out at 0.745.

As for A43C C46U G56C, the yeast fitness amounted to 0.506.

A43G A45G C55U: the yeast fitness was ≤ 0.5.

As for A42U C49U G50A, the yeast fitness was 0.651.

On to A42G G51A C60U G63A, for which the yeast fitness was ≤ 0.5.

With G41C A69U A70U, the yeast fitness turned out to be 0.629.

Turning to G41C A69U A70G, the yeast fitness was 0.537.

As to A42G C60U A69G A70U, the yeast fitness was ≤ 0.5.

As for A42C C46A, the yeast fitness was 0.783.

Take A42C C46G: the yeast fitness was determined as 0.753.

On to A42C U47G, for which the yeast fitness stood at 0.607.

For the variant A42U C62A A70C, the yeast fitness is 0.581.

As for A43G G50A G68U, the yeast fitness was ≤ 0.5.

As for A42C G52C A69C, the yeast fitness amounted to 0.607.

Consider G41C A57G, for which the yeast fitness stood at 0.883.

For the variant G41C A57U, the yeast fitness was found to be 0.661.

Take G41C A57U G63A: the yeast fitness turned out to be 0.567.

Take G41C G67A: the yeast fitness was determined as 0.89.

For A42U C61U A70C, the yeast fitness came to 0.709.

For A42C G50C, the yeast fitness came to 0.548.

Consider A42G A45G, for which the yeast fitness was found to be 0.786.

With A42G A45U, the yeast fitness was 0.952.

For A42U C55U C66U, the yeast fitness was ≤ 0.5.

Consider A43G U53G C55A G56C A57G G58A U59G C60U A65C, for which the yeast fitness was ≤ 0.5.

With A42G G48A G51C, the yeast fitness is ≤ 0.5.

With A43C A45G G48A G58A A65U, the yeast fitness was ≤ 0.5.

Regarding A43U A57C, the yeast fitness was 0.726.

For A43G C49U U54C, the yeast fitness was 0.522.

As to A43C G48A A57C G68U, the yeast fitness was determined as 0.701.

Regarding A43G U47C, the yeast fitness is 1.04.

For the variant A43G U47A, the yeast fitness stood at 0.88.

Consider A43G G63U U64A, for which the yeast fitness was found to be 0.567.

For A43C C49A, the yeast fitness was 0.631.

In the case of A43C C49G, the yeast fitness was determined as 0.639.

As to A42C U47C G63A, the yeast fitness came to 0.692.

Consider A42G A43G C46G G56C, for which the yeast fitness was 0.57.

Regarding A42G A45U U64C A70C, the yeast fitness is ≤ 0.5.

Take A42G A69C: the yeast fitness came out at 0.95.

Turning to G41C A42C C49U, the yeast fitness is ≤ 0.5.

Regarding A42G C61A G63C, the yeast fitness was ≤ 0.5.

For the variant A42C C61U C62G, the yeast fitness was ≤ 0.5.

For the variant A42U G50C U53A, the yeast fitness is ≤ 0.5.

A43G A45G C55U G68A: the yeast fitness was ≤ 0.5.

Consider A43G G67C, for which the yeast fitness amounted to 0.872.

As to A42U C66U, the yeast fitness came out at 0.793.

In the case of A42G G44C U59A, the yeast fitness worked out at 0.537.

In the case of A42G G58C A70U, the yeast fitness turned out to be 0.748.

As for A43G A70U, the yeast fitness was 1.01.

As for A43G A70G, the yeast fitness came to 0.977.

Consider A43G A70C, for which the yeast fitness is 1.02.

Consider A43G C60U C62U A70C, for which the yeast fitness is ≤ 0.5.

On to A43C C55A, for which the yeast fitness stood at 0.588.

As to A43C C55G, the yeast fitness was found to be 0.641.

On to A43C C55U, for which the yeast fitness was found to be 0.721.

In the case of A43C A57C A69U, the yeast fitness was ≤ 0.5.

With G41C C49A G67A, the yeast fitness was ≤ 0.5.

As to A42U G50A A65C, the yeast fitness is ≤ 0.5.

On to A42G C49A, for which the yeast fitness was 0.782.

A42G C49G: the yeast fitness worked out at 0.767.

For A42C C60U G68A, the yeast fitness was ≤ 0.5.

For G41C C60U U64G G67A, the yeast fitness is ≤ 0.5.

A43G U53C: the yeast fitness is 0.84.

As for A43U A45G, the yeast fitness amounted to 0.852.

Turning to G41C C66G, the yeast fitness worked out at 0.594.

A43C G44A: the yeast fitness is 1.01.

Turning to A42G G56A, the yeast fitness was determined as 0.87.

Regarding A42G U47A, the yeast fitness was 0.785.

Take G41C C55A A70G: the yeast fitness was found to be 0.551.

For the variant A43G U59C, the yeast fitness was found to be 0.863.

On to A43G U59G, for which the yeast fitness came to 0.842.

With A42C U47C U54A G67C A69U, the yeast fitness was ≤ 0.5.

With A42C A45G G51A, the yeast fitness was ≤ 0.5.

On to A43G A69C, for which the yeast fitness turned out to be 0.935.

As for G41A G67U A69C, the yeast fitness is ≤ 0.5.

In the case of A42C A65G C66G, the yeast fitness was ≤ 0.5.

Regarding G41C C61G A65C, the yeast fitness was ≤ 0.5.

Take A42U C62U: the yeast fitness was 0.991.

As for A42U C62G, the yeast fitness stood at 0.596.

Take A42C C55A A65U: the yeast fitness is ≤ 0.5.

Turning to A43G U47C C62U, the yeast fitness turned out to be 0.644.

A42C G68A: the yeast fitness was 0.898.

As for A42C G68U, the yeast fitness was 0.873.

With G41C G56A, the yeast fitness was found to be 0.825.

With A42C G48C G67A, the yeast fitness was 0.574.

Consider A42G C49G U54C G63C A70U, for which the yeast fitness came out at 0.547.

A42C G51A A70C: the yeast fitness turned out to be 0.578.

Turning to A42C A43C C55G A57G, the yeast fitness amounted to 0.641.

Turning to A43C C49G C61A, the yeast fitness was 0.702.

With A42U C46U A69C, the yeast fitness was 0.9.

Regarding G41A G48C A57U A65U C66A, the yeast fitness was ≤ 0.5.

Regarding A43C A45G A69C, the yeast fitness is 0.643.

For the variant A42G C55G, the yeast fitness was 0.669.

With A42G C49U A65U, the yeast fitness was ≤ 0.5.

As for A43U A69U, the yeast fitness amounted to 0.904.

With G41A G51A C66A, the yeast fitness was ≤ 0.5.

Regarding A42C C62U A69U, the yeast fitness is 0.689.

For the variant G41C G68A, the yeast fitness was determined as 0.883.

As for G41C G68C, the yeast fitness is 0.774.

On to A42C C49G G50A, for which the yeast fitness was determined as 0.507.

As for A42C A45C U53A A65C A69U, the yeast fitness is ≤ 0.5.

As for G41C A43U U64C, the yeast fitness stood at 0.959.

Regarding G41C U59A, the yeast fitness stood at 0.801.

Consider G41C C46A C55G, for which the yeast fitness is ≤ 0.5.

A42C C49U: the yeast fitness was found to be 0.939.

For A43G A45U G63A, the yeast fitness is 0.613.

Turning to G41C G52C, the yeast fitness came to 0.527.

A42G G68C A69G: the yeast fitness came to 0.563.

With A42C C60G C62G G68C, the yeast fitness was ≤ 0.5.

As for A43G C49U C60A C62A, the yeast fitness is ≤ 0.5.

A43C G67U: the yeast fitness worked out at 0.849.

As to G41A U54A, the yeast fitness turned out to be 0.674.

As for A42C U47A G63C A69C, the yeast fitness was 0.578.

Turning to A43G U64A A69U, the yeast fitness came to 0.648.

As to A42C A57C C61A, the yeast fitness was ≤ 0.5.

Turning to A42C A45C G48A, the yeast fitness was 0.958.

As to A42U A43C C49G A65C, the yeast fitness is ≤ 0.5.

Take A42U A45U C60U A65C: the yeast fitness was ≤ 0.5.

Regarding A42G C61U, the yeast fitness was determined as 0.853.

The values are drawn from the RNAGym collection of RNA variant scans (doi:10.1126/science.aae0568).
